According to ChEMBL document CHEMBL1275272, “Synthesis, characterization and antimicrobial activity of some disubstituted 1,3,4-oxadiazoles carrying 2-(aryloxymethyl)phenyl moiety” (2010):
Values after ≈ are worked out from the molar mass of the structure shown.

Key:
Type in all cases: functional
[1] = tested on: Staphylococcus aureus; test: Antibacterial activity against Staphylococcus aureus after 16 to 18 hrs by serial dilution method; conditions: for MIC: Staphylococcus aureus
Method in brief: (§1)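 The test compound was dissolved in DMF and serially diluted. A standard drop of the prepared microbial culture was added to each dilution, and tubes were incubated at 37 °C for 16–18 h. MIC was taken as the highest dilution that stayed clear with no visible turbidity.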

[2] = tested on: Escherichia coli; test: Antibacterial activity against Escherichia coli after 16 to 18 hrs by serial dilution method; conditions: for MIC: Escherichia coli; method in brief: as §1
[3] = tested on: Pseudomonas aeruginosa; test: Antibacterial activity against Pseudomonas aeruginosa after 16 to 18 hrs by serial dilution method; conditions: for MIC: Pseudomonas aeruginosa; method in brief: as §1
[4] = tested on: Klebsiella pneumoniae; test: Antibacterial activity against Klebsiella pneumoniae after 16 to 18 hrs by serial dilution method; conditions: for MIC: Klebsiella pneumoniae
[5] = tested on: Talaromyces marneffei; test: Antifungal activity against Penicillium marneffei after 16 to 18 hrs by serial dilution method; conditions: for MIC: Talaromyces marneffei; method in brief: as §1
[6] = tested on: Trichophyton mentagrophytes; test: Antifungal activity against Trichophyton mentagrophytes after 16 to 18 hrs by serial dilution method; conditions: for MIC: Trichophyton mentagrophytes
[7] = tested on: Aspergillus flavus; test: Antifungal activity against Aspergillus flavus after 16 to 18 hrs by serial dilution method; conditions: for MIC: Aspergillus flavus; method in brief: as §1
[8] = tested on: Aspergillus fumigatus; test: Antifungal activity against Aspergillus fumigatus after 16 to 18 hrs by serial dilution method; conditions: for MIC: Aspergillus fumigatus

Compound | inhibition zone (IZ) [1] [mm] | MIC [1] [µg/mL] | inhibition zone (IZ) [2] [mm] | MIC [2] [µg/mL] | inhibition zone (IZ) [3] [mm] | MIC [3] [µg/mL] | inhibition zone (IZ) [4] [mm] | MIC [4] [µg/mL] | inhibition zone (IZ) [5] [mm] | MIC [5] [µg/mL] | inhibition zone (IZ) [6] [mm] | MIC [6] [µg/mL] | inhibition zone (IZ) [7] [mm] | MIC [7] [µg/mL] | inhibition zone (IZ) [8] [mm] | MIC [8] [µg/mL]
Clc1ccc(OCc2ccccc2-c2nnc(SCc3ccccc3)o2)cc1 | <10 | 25 (≈ 61.1 µM) | <10 | 25 (≈ 61.1 µM) | <10 | 25 (≈ 61.1 µM) | <10 | 25 (≈ 61.1 µM) | <10 | 25 (≈ 61.1 µM) | <10 | 25 (≈ 61.1 µM) | <10 | 25 (≈ 61.1 µM) | <10 | 25 (≈ 61.1 µM)
S=c1oc(-c2ccccc2COc2ccc(Cl)cc2)nn1CN1CCOCC1 | 11 | 12.5 (≈ 29.9 µM) | 11 | 12.5 (≈ 29.9 µM) | 11 | 12.5 (≈ 29.9 µM) | 11 | 12.5 (≈ 29.9 µM) | 11 | 12.5 (≈ 29.9 µM) | 11 | 12.5 (≈ 29.9 µM) | 11 | 12.5 (≈ 29.9 µM) | 11 | 12.5 (≈ 29.9 µM)
COc1cc(-c2nnc(-c3ccccc3COc3ccccc3C)o2)cc(OC)c1OC | 16 | 6.25 (≈ 14.5 µM) | 16 | 6.25 (≈ 14.5 µM) | 16 | 6.25 (≈ 14.5 µM) | 16 | 6.25 (≈ 14.5 µM) | 16 | 6.25 (≈ 14.5 µM) | 16 | 6.25 (≈ 14.5 µM) | 16 | 6.25 (≈ 14.5 µM) | 16 | 6.25 (≈ 14.5 µM)
Cc1ccc(OCc2ccccc2-c2nnc(SCc3ccc(Cl)cc3)o2)cc1 | 11 | 12.5 (≈ 29.6 µM) | 11 | 12.5 (≈ 29.6 µM) | 11 | 12.5 (≈ 29.6 µM) | 11 | 12.5 (≈ 29.6 µM) | 11 | 12.5 (≈ 29.6 µM) | 11 | 12.5 (≈ 29.6 µM) | 11 | 12.5 (≈ 29.6 µM) | 11 | 12.5 (≈ 29.6 µM)
Cc1ccccc1OCc1ccccc1-c1nnc(-c2cccnc2Cl)o1 | 11 | 12.5 (≈ 33.1 µM) | 11 | 12.5 (≈ 33.1 µM) | 11 | 12.5 (≈ 33.1 µM) | 11 | 12.5 (≈ 33.1 µM) | – | – | – | – | – | – | – | –
Clc1ccc(OCc2ccccc2-c2nnc(-c3cccnc3Cl)o2)cc1 | 11 | 12.5 (≈ 31.4 µM) | 11 | 12.5 (≈ 31.4 µM) | 11 | 12.5 (≈ 31.4 µM) | 11 | 12.5 (≈ 31.4 µM) | – | – | – | – | – | – | – | –
Cc1cc(C2CCCCC2)n(O)c(=O)c1.NCCO [CICLOPIROX OLAMINE] | – | – | – | – | – | – | – | – | 20 | 6.25 | 27 | 3.12 | 25 | 3.12 | 25 | 6.25
Cc1ccc(OCc2ccccc2-c2nnc(-c3cccnc3Cl)o2)cc1 | 11 | 12.5 (≈ 33.1 µM) | 11 | 12.5 (≈ 33.1 µM) | 11 | 12.5 (≈ 33.1 µM) | 11 | 12.5 (≈ 33.1 µM) | – | – | – | – | – | – | – | –
O=C(O)c1cn(C2CC2)c2cc(N3CCNCC3)c(F)cc2c1=O [CIPROFLOXACIN] | 30 | – | – | – | 25 | – | 22 | 1.56 (≈ 4.71 µM) | – | – | – | – | – | – | – | –
Cc1cccc(OCc2ccccc2-c2nnc(-c3cccnc3Cl)o2)c1 | 11 | 12.5 (≈ 33.1 µM) | 11 | 12.5 (≈ 33.1 µM) | 11 | 12.5 (≈ 33.1 µM) | 11 | 12.5 (≈ 33.1 µM) | – | – | – | – | – | – | – | –
